Assay results as given in ChEMBL document CHEMBL1250540, “Design, synthesis, and binding of homologated truncated 4'-thioadenosine derivatives at the human A3 adenosine receptors” (Bioorg Med Chem, 2010).

Experiments:
Format in all cases: cell-based
[1] = target: T1, Adenosine receptor A1 (Homo sapiens) (UniProt P30542); experiment: Displacement of [3H]R-PIA from human adenosine A1 receptor expressed CHO cells at 10 uM after 60 mins by gamma counting relative to NECA
T1 sequence (whole entry): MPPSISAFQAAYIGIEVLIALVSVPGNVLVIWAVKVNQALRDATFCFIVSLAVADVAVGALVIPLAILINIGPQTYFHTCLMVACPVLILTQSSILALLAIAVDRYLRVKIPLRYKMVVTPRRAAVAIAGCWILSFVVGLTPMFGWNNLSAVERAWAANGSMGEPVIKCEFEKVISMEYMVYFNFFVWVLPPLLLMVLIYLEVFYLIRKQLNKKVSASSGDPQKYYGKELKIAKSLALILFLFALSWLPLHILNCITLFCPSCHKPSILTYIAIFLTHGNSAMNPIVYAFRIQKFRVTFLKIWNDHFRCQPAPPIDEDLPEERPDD
How it was run: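 Membranes from CHO cells stably expressing human A1AR were incubated with 1 nM [3H]PIA at 25 °C for 60 min in 50 mM Tris–HCl (pH 7.4) with 10 mM MgCl2. Nonspecific binding was defined with CPA. Results are mean ± sem, n = 3–5.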

[2] = target: T2, Adenosine receptor A3 (Homo sapiens) (UniProt P0DMS8); experiment: Displacement of [125I]I-AB-MECA from human adenosine A3 receptor expressed CHO cells at 10 uM after 60 mins by gamma counting relative to NECA
T2 sequence (whole entry): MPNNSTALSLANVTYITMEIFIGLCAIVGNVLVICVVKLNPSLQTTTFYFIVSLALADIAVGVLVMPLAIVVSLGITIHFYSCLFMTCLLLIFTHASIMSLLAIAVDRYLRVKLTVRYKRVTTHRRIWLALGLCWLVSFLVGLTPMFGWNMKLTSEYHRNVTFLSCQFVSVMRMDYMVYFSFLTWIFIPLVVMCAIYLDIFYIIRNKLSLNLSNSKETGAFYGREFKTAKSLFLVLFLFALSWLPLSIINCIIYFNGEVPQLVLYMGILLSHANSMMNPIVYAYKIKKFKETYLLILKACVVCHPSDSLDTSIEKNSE
How it was run: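 Competition binding used membranes from CHO cells stably expressing human A3AR with 0.5 nM [125I]I-AB-MECA and test nucleoside in 50 mM Tris–HCl (pH 7.4) with 10 mM MgCl2 and 1 mM EDTA, at 25 °C for 60 min. Nonspecific binding was defined with Cl-IB-MECA. Percent inhibition was taken at a single concentration. Results are mean ± sem, n = 3–5.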

[3] = target: Adenosine receptor A2a (Homo sapiens) (UniProt P29274); experiment: Displacement of [3H]CGS 21680 from human adenosine A2A receptor expressed HEK293 cells at 10 uM after 60 mins by gamma counting relative to NECA
Chain of Adenosine receptor A2a (Homo sapiens) (P29274 whole entry): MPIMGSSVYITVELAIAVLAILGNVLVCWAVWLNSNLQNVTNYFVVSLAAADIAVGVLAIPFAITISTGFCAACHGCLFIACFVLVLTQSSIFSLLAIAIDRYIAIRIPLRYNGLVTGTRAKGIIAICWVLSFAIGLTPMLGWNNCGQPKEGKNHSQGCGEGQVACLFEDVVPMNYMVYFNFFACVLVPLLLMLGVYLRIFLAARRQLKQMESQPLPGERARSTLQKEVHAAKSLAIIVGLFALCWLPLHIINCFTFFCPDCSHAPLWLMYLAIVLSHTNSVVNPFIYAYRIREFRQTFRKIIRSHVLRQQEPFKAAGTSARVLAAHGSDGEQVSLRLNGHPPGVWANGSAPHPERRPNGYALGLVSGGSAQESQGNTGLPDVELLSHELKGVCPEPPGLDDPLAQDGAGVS
How it was run: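 Membranes from HEK-293 cells stably expressing human A2AAR were incubated with 15 nM [3H]CGS21680 at 25 °C for 60 min in 50 mM Tris–HCl (pH 7.4) with 10 mM MgCl2. Incubation was stopped by GF/B filtration. Results are mean ± sem, n = 3–5.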

SMILES	inhibition [1]	inhibition [2]	inhibition [3]
O[C@@H]1[C@H](O)CS[C@H]1Cn1cnc2c(NCc3cccc(F)c3)nc(Cl)nc21	7.9%	17.6%	12%
O[C@@H]1[C@H](O)CS[C@H]1Cn1cnc2c(NCc3cccc(Br)c3)nc(Cl)nc21	23.6%	21%	2%
O[C@@H]1[C@H](O)CS[C@H]1Cn1cnc2c(NCc3cccc(Cl)c3)nc(Cl)nc21	3.2%	13.6%	11%
O[C@@H]1[C@H](O)CS[C@H]1Cn1cnc2c(NCc3cccc(I)c3)ncnc21	9.6%	13.9%	18.2%
O[C@@H]1[C@H](O)CS[C@H]1Cn1cnc2c(NCc3cccc(Cl)c3)ncnc21	3.3%	8.9%	13%

Next, values leading:

inhibition [1]	inhibition [2]	inhibition [3]	SMILES
16.4%	10%	18.4%	O[C@@H]1[C@H](O)CS[C@H]1Cn1cnc2c(NCc3cccc(I)c3)nc(Cl)nc21
6.6%	6.1%	25.8%	O[C@@H]1[C@H](O)CS[C@H]1Cn1cnc2c(NCc3cccc(Br)c3)ncnc21
0.3%	8.7%	14%	O[C@@H]1[C@H](O)CS[C@H]1Cn1cnc2c(NCc3cccc(F)c3)ncnc21
